Test results taken from ChEMBL document CHEMBL4477243, “Discovery and SAR of a novel series of potent, CNS penetrant M4 PAMs based on a non-enolizable ketone core: Challenges in disposition” (Bioorg Med Chem Lett, 2016).
Calls of active or inactive are those of the source. The calls are words filed in the database; no cut-off is given here.

Experiments:
[1] = target: T1, Muscarinic acetylcholine receptor M4 (Homo sapiens, UniProt P08173); assay: Positive allosteric modulation activity at human M4 receptor expressed in CHO cells co-expressing Gqi5 protein assessed as potentiation of EC20 acetyl choline-induced response by calcium mobilization assay; assay type: functional, cell-based
T1 sequence (P08173 whole entry): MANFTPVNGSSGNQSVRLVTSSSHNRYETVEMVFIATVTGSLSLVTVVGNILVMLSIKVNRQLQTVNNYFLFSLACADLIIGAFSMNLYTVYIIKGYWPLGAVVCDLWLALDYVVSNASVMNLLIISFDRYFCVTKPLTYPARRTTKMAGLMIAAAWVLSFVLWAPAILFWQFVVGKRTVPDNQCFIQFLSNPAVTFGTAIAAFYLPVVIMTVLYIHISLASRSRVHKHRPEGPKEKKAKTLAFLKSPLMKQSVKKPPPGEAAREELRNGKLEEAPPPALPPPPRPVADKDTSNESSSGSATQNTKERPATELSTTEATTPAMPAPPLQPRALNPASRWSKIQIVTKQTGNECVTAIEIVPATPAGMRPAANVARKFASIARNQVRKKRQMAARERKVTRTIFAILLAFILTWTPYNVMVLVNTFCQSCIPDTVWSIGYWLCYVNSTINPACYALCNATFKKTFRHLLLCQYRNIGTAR
Outline: (§1)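 Calcium mobilization in CHO cells stably co-expressing human or rat M4 with the chimeric Gqi5 protein. Test compound given with a fixed EC20 concentration of acetylcholine. Potency reported as EC50; efficacy as % of the acetylcholine maximum. Means of three independent experiments, each in triplicate.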

[2] = target: T2, Muscarinic acetylcholine receptor M4 (Rattus norvegicus, UniProt P08485); assay: Positive allosteric modulation activity at rat M4 receptor expressed in CHO cells co-expressing Gqi5 protein assessed as potentiation of EC20 acetyl choline-induced response by calcium mobilization assay; assay type: functional, cell-based; outline: as §1
T2 sequence (P08485 whole entry): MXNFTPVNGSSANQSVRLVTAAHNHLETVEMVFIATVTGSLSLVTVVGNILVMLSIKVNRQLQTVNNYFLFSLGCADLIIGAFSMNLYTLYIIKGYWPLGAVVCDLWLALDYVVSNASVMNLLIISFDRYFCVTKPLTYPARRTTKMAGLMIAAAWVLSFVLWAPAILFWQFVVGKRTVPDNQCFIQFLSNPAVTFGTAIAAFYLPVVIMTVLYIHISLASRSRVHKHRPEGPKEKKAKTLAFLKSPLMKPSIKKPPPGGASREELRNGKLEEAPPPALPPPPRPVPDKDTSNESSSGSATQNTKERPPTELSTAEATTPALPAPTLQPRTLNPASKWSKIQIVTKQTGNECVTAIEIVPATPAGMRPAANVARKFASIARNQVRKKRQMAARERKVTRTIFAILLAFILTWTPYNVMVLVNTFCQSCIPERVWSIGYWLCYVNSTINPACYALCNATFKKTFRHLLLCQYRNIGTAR

[3] = Drug level in cryopreserved rat hepatocytes treated with (3-amino-4,6-dimethylthieno[2,3-b]pyridin-2-yl)(pyridin-4-yl)methanone assessed as compound formation; assay type: ADME, cell-based, Hepatocyte
[4] = Drug level in cryopreserved human hepatocytes treated with (3-amino-4,6-dimethylthieno[2,3-b]pyridin-2-yl)(pyridin-4-yl)methanone assessed as compound formation; assay type: ADME, cell-based, Hepatocyte
[5] = target: T3, Muscarinic acetylcholine receptor M4 (Homo sapiens) (UniProt P08173); assay: Positive allosteric modulation activity at human M4 receptor expressed in CHO cells co-expressing Gqi5 protein assessed as potentiation of EC20 acetyl choline-induced response by calcium mobilization assay relative to acetylcholine; assay type: functional, cell-based; outline: as §1
T3 sequence (whole entry): T1 sequence (P08173 whole entry)

[6] = target: T4, Muscarinic acetylcholine receptor M4 (Rattus norvegicus) (UniProt P08485); assay: Positive allosteric modulation activity at rat M4 receptor expressed in CHO cells co-expressing Gqi5 protein assessed as potentiation of EC20 acetyl choline-induced response by calcium mobilization assay relative to acetylcholine; assay type: functional, cell-based; outline: as §1
T4 sequence (whole entry): T2 sequence (P08485 whole entry)

Cytochrome P450 = assay: Inhibition of Cytochrome P450 (unknown origin); assay type: ADME, protein assay; settings: human
Cytochrome P450 1A2 = target: T5, Cytochrome P450 1A2 (Homo sapiens, UniProt P05177); assay: Inhibition of CYP1A2 (unknown origin); assay type: ADME
T5 sequence (P05177 whole entry): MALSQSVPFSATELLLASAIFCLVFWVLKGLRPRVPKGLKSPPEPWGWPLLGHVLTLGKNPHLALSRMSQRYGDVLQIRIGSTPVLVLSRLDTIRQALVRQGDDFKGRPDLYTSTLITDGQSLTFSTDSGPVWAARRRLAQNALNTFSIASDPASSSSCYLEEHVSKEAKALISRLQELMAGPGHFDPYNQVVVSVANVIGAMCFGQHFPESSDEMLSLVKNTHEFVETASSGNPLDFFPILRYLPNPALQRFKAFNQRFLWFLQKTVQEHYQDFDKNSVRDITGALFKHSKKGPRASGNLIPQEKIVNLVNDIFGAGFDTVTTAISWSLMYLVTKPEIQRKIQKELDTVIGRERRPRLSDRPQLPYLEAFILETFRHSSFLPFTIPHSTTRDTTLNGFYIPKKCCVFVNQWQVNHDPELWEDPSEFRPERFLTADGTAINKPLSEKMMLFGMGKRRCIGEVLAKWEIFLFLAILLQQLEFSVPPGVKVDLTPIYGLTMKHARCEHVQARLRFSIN

[7] = Selectivity ratio of EC50 for rat M4 receptor expressed in CHO cells co-expressing Gqi5 protein to EC50 for human M4 receptor expressed in CHO cells co-expressing Gqi5 protein; assay type: cell-based
[8] = Fraction unbound in human plasma; assay type: ADME, cell-free
Outline: (§2)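 Plasma protein binding, reported as fraction unbound in rat and human plasma. Single experiment (n=1) run in triplicate.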

[9] = Fraction unbound in rat plasma; assay type: ADME, cell-free; outline: as §2
[10] = Drug metabolism in cryopreserved rat hepatocytes assessed as secondary alcohol 18 formation; assay type: ADME, cell-based, Hepatocyte
[11] = Drug metabolism in cryopreserved human hepatocytes assessed as secondary alcohol 18 formation; assay type: ADME, cell-based, Hepatocyte
[12] = Ratio of drug level in Sprague-Dawley rat brain to plasma at 0.2 to 0.25 mg/kg, iv administered as cassette dose measured 0.25 hrs post dose; assay type: ADME, organism-based; settings: brain and plasma
Outline: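 Male Sprague-Dawley rats (n=1) received an IV cassette dose of 0.20-0.25 mg/kg. Brain and plasma sampled 0.25 hr post-administration. Total brain:plasma partition coefficient (Kp) measured; unbound coefficient (Kp,uu) calculated.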

[13] = target: T6, Muscarinic acetylcholine receptor M5 (Homo sapiens) (UniProt P08912); assay: Positive allosteric modulation activity at human M5 receptor
T6 sequence (whole entry): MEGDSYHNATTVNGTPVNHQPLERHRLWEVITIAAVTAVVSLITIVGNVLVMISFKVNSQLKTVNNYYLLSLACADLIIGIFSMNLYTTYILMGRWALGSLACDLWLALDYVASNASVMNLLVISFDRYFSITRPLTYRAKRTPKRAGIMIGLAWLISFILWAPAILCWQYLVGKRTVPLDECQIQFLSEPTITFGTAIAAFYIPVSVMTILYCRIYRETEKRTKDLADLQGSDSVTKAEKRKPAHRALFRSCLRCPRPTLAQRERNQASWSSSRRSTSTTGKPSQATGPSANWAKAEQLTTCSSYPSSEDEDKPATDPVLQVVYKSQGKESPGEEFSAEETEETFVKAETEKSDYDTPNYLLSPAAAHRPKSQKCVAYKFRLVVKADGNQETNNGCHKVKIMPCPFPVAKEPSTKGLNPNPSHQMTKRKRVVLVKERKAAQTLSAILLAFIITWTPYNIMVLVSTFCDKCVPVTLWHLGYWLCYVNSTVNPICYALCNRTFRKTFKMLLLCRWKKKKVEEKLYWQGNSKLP

[14] = Intrinsic clearance in human microsomes; assay type: ADME, Microsome
Outline: (§3)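 Hepatic microsomal intrinsic clearance, from which predicted hepatic clearance was derived. Single experiment (n=1) run in triplicate.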

[15] = Intrinsic clearance in rat microsomes; assay type: ADME, Microsome; outline: as §3

EC50 ([1]; read-out: EC50) [nM] | EC50 ([2]; read-out: EC50) [nM] | Drug metabolism [3] | Drug metabolism [4] | %max [5] [%] | %max [6] [%] | inhibition (INH) (Cytochrome P450) | inhibition (INH) (Cytochrome P450 1A2) | fraction unbound [8] | fraction unbound [9] | Drug metabolism [10] | Drug metabolism [11] | Kp at 0.25 h [12] | EC50 ([1]; read-out: pEC50 (converted)) [nM] | EC50 ([2]; read-out: pEC50 (converted)) [nM] | Activity [13] | CLint scaled [14] [mL/min/kg] | CLint scaled [15] [mL/min/kg] | SMILES | Ratio EC50 [7]
> 10000 | > 10000 | Metabolite_Detected | Metabolite_Detected |  |  |  |  |  |  |  |  |  |  |  |  |  |  | Cc1cc(C)c2c(N)c(C(O)c3ccncc3)sc2n1 (configuration not stated) | 
589 | 2240 |  |  | 71 | 64 | Not Active | Active | 0.005 to 0.18 | 0.005 to 0.18 | Metabolite_Detected | Metabolite_Detected | 0.83 to 6.95 |  |  |  |  |  | Cc1cc(C)c2c(N)c(C(=O)c3ccncc3)sc2n1 | 4 to 7
120 to 138 | 76 to 145 |  |  | 76 to 76.8 | 71 to 80.5 |  |  | 0.007 | 0.008 |  |  |  | 138 | 145 | inactive | 429 | 2070 | Cc1nc2sc(C(=O)c3ccccc3)c(N)c2c(C)c1C | 
